For assay [1], the target named is T1, Proteasome Macropain subunit MB1 (Homo sapiens, UniProt P28074).
T1 sequence (P28074 whole entry): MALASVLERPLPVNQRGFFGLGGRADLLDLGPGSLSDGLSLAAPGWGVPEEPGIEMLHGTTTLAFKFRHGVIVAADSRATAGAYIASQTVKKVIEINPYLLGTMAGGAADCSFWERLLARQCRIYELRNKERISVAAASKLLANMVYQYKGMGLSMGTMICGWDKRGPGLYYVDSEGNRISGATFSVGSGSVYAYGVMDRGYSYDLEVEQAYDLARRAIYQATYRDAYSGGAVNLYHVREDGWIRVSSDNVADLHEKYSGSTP
In words: Inhibition of 20S proteasome beta5 subunit in human Jurkat cell lysate using Suc-LLVY-AMC as substrate pretreated for 30 mins followed by substrate addition and measured after 60 mins by fluorescence assay. The procedure, abridged:
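Lysate was preincubated with compound 30 min at 37 °C. 100 μM substrate solution was added: Suc-LLVY-AMC for β5, Suc-RLR-AMC for β2. IC50 by nonlinear regression, ±SD.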

The subject of the next assay is MCF7. In words: Cytotoxicity against human MCF7 cells after 48 hrs by MTT assay. The assay is classed as functional, cell-based. To be noted: MCF7, 48 h. The procedure, abridged:
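MCF7 cells plated at 4*10⁴ cells/mL and left overnight to adhere, then exposed to a concentration series for 48 h, with DMSO vehicle, untreated cells, and 100 μM phenylarsine oxide as controls. MTT (5 mg/mL stock in PBS) was added for 2 h at 37 °C. Formazan was dissolved in DMSO and OD read at 490 nm. The best three of quadruplicate wells were used; IC50 from nonlinear regression on normalized data, ±SD.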
A general note: Tetrazolium dyes change colour on reduction, which living cells bring about.

Another assay has as its system MDA-MB-231. In words: Cytotoxicity against human MDA-MB-231 cells after 48 hrs by MTT assay. The assay is classed as functional, cell-based. To be noted: MDA-MB-231, 48 h. The procedure, abridged:
(§1)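 MTT viability after 48 h exposure to a concentration series; MDA-MB-231 seeded at 4*10⁴ cells/mL and adhered overnight, RPMI 8226 at 4*10⁵ cells/mL and dosed immediately. MTT (5 mg/mL in PBS) added, 2 h at 37 °C; formazan dissolved in DMSO (MDA-MB-231) or DMF/SDS pH<4 (RPMI 8226); OD 490 nm.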

A further assay concerns RPMI-8226. The experiment in a line: Cytotoxicity against human RPMI8226 cells after 48 hrs by MTT assay. Format: functional, cell-based. To be noted: RPMI-8226, 48 h. The procedure, abridged:
as §1

Assay [2] has as its target T2, Proteasome Macropain subunit MB1 (Homo sapiens) (UniProt P28074).
T2 sequence (whole entry): T1 sequence (P28074 whole entry)
In words: Inhibition of 20S proteasome beta5 subunit in human MCF7 cells using Suc-LLVY-AMC as substrate pretreated for 1 hr followed by compound washout and cell lysis prior to substrate addition measured after 1 hr by fluorescence assay. Format: cell-based. The gist of the method:
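Adherent MCF7 (500,000 cells/mL, overnight, ~100% confluent) dosed 1 h at 37 °C, 5% CO₂; washed twice with PBS, lysed in HEPES/Triton buffer on ice 1 h; 15 min at 37 °C, then 100 μM Suc-LLVY-AMC 1 h at 37 °C; ex 360/em 480 nm. IC50 from best three of four biological replicates per concentration.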

In assay [3] the target is T3, Proteasome subunit beta type-1 (Saccharomyces cerevisiae (strain ATCC 204508 / S288c) (Baker's yeast), UniProt P38624).
T3 sequence (P38624 whole entry): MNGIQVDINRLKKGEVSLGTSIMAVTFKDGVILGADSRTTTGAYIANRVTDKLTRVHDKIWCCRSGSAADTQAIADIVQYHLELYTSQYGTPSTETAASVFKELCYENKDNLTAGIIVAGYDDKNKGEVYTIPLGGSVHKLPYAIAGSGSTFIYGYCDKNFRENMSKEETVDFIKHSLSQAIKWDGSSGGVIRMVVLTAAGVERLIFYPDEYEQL
In words: Inhibition of yeast 20S proteasome beta1 subunit using fluorescent substrate pretreated for 30 mins followed by substrate addition and measured after 60 mins by fluorescence assay.

For assay [4], the target named is T4, Proteasome subunit beta type-2 (Saccharomyces cerevisiae (strain ATCC 204508 / S288c) (Baker's yeast), UniProt P25043).
T4 sequence (P25043 whole entry): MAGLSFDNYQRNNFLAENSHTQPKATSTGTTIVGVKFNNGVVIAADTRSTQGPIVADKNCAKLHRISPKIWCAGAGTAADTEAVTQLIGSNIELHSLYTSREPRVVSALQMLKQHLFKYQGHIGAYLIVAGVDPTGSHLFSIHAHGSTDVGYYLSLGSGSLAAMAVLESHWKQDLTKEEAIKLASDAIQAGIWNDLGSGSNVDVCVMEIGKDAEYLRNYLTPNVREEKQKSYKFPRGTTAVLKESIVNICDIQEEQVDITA
The experiment in a line: Inhibition of yeast 20S proteasome beta2 subunit using SUC-RLR-AMC as substrate pretreated for 30 mins followed by substrate addition and measured after 60 mins by fluorescence assay. The procedure, abridged: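 Fluorogenic substrate was then added (100 μM Suc-RLR-AMC solution for β2) and incubated 60 min at 37 °C; cleavage read at ex 360/em 480 nm. IC50 from nonlinear regression on normalized data, ±SD.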

In general, IC50 refers to the concentration needed to halve the response being measured.

Active and inactive are the calls of the source. The calls are words filed in the database; no cut-off is given here. Some results are limits rather than exact numbers.

In the case of `C=CCCOC(=O)[C@@H](NC(=O)[C@@H](NC(=O)[C@@H]1OC(=O)[C@H]1[C@@H](C)CC)C(C)C)C(C)C`, the IC50 turned out to be 0.0066 µM in assay [1], 0.523 µM in the assay with MCF7, 0.341 µM with MDA-MB-231 and 0.272 µM in the assay with RPMI-8226.
Regarding `CC[C@H](C)[C@@H]1C(=O)O[C@H]1C(=O)N[C@@H](Cc1ccccc1)C(=O)N[C@H](C(=O)OCc1ccccc1)C(C)C`, the IC50 in assay [1] was found to be 0.0078 µM; with MCF7, 6.95 µM; in the assay on MDA-MB-231, 3.76 µM; in the assay with RPMI-8226 it was 2.61 µM. Further, the inhibition result in assay [2] is “Active”.
Take `CC[C@H](C)[C@@H]1C(=O)O[C@H]1C(=O)N[C@H](C(=O)N[C@@H](CC(C)C)C(=O)OCc1ccccc1)C(C)C`: the IC50 in assay [1] is 0.0077 µM; in the assay on MCF7 it was 0.332 µM; in the assay on MDA-MB-231 it was 0.219 µM; with RPMI-8226, 0.286 µM. Also, the inhibition entry in assay [2] is “Active”.
On to `CC(C)[C@H](NC(=O)[C@@H]1OC(=O)[C@H]1C1CC1)C(=O)N[C@H](C(=O)OCc1ccccc1)C(C)C`, for which the IC50 is 0.0076 µM in assay [1], over 100 µM with MCF7, over 100 µM in the assay on MDA-MB-231 and 73.9 µM in the assay on RPMI-8226. In addition, in assay [2], the inhibition result was “inactive”.
On to `CC[C@H](C)[C@@H]1C(=O)O[C@H]1C(=O)N[C@H](C(=O)N[C@H](C(=O)OCC(C)C)C(C)C)C(C)C`, for which the IC50 in assay [1] stood at 0.0088 µM; in the assay with MCF7, 0.664 µM; in the assay with MDA-MB-231, 0.317 µM; in the assay with RPMI-8226, 0.095 µM.
Take `CC(C)[C@H](NC(=O)[C@@H]1OC(=O)[C@H]1C1CCC1)C(=O)N[C@H](C(=O)OCc1ccccc1)C(C)C`: the IC50 in assay [1] is 0.0132 µM; with MCF7 it was over 50 µM; with MDA-MB-231 it was over 50 µM; in the assay with RPMI-8226, 37.2 µM. In addition, in assay [2], the inhibition entry was “inactive”.
Regarding `CC[C@H](C)[C@@H]1C(=O)O[C@H]1C(=O)NCC(=O)N[C@H](C(=O)OCc1ccccc1)C(C)C`, the half-maximal inhibitory concentration (IC50) in assay [1] stood at 0.0027 µM; in the assay on MCF7 it was 2.08 µM; in the assay on MDA-MB-231, 0.678 µM; in the assay on RPMI-8226, 0.762 µM. For the same compound, the inhibition result in assay [2] is “Active”.
Regarding `CC(C)C[C@@H]1C(=O)O[C@H]1C(=O)N[C@H](C(=O)N[C@H](C(=O)OCc1ccccc1)C(C)C)C(C)C`, the 50% inhibitory concentration (IC50) stood at 0.0197 µM in assay [1], 55.3 µM in the assay with MCF7, 30.3 µM with MDA-MB-231 and 33.5 µM in the assay on RPMI-8226. In assay [2], the inhibition entry was “inactive”.
Take `CC[C@H](C)[C@@H]1C(=O)O[C@H]1C(=O)N[C@H](C(=O)N[C@H](C(=O)OCC1CCCCC1)C(C)C)C(C)C`: the 50% inhibitory concentration (IC50) in assay [1] is 0.0187 µM; with MCF7 it was 4.62 µM; in the assay on MDA-MB-231, 3.22 µM; with RPMI-8226 it was 0.303 µM.
As for `CC[C@H](C)[C@@H]1C(=O)O[C@H]1C(=O)N[C@H](C(=O)N[C@@H](Cc1ccccc1)C(=O)OCc1ccccc1)C(C)C`, the IC50 came to 0.0057 µM in assay [1], 2.75 µM with MCF7, 3.35 µM in the assay on MDA-MB-231 and 1.1 µM in the assay on RPMI-8226.
On to `CC[C@H](C)[C@@H]1C(=O)O[C@H]1C(=O)N[C@@H](COCc1ccccc1)C(=O)N[C@H](C(=O)OCc1ccccc1)C(C)C`, for which the IC50 amounted to 0.0077 µM in assay [1], 3.45 µM in the assay on MCF7, 2.86 µM in the assay on MDA-MB-231 and 1.71 µM with RPMI-8226. Further, in assay [2], the inhibition entry is “Active”.
For `CC[C@H](C)[C@@H]1C(=O)O[C@H]1C(=O)N[C@H](C(=O)N[C@H](C(=O)OC)C(C)C)C(C)C`, the IC50 is 0.0159 µM in assay [1], 0.427 µM in the assay on MCF7, 0.312 µM with MDA-MB-231 and 0.268 µM with RPMI-8226.
In the case of `CC[C@H](C)[C@@H]1C(=O)O[C@H]1C(=O)N[C@H](C(=O)N[C@H](C(=O)OCc1ccccc1)C(C)(C)C)C(C)C`, the IC50 in assay [1] stood at 0.0098 µM; with MCF7, 1.14 µM; in the assay with MDA-MB-231, 1.91 µM; with RPMI-8226 it was 1.75 µM. The inhibition result in assay [2] is “inactive”.
Consider `CC[C@H](C)[C@@H]1C(=O)O[C@H]1C(=O)N[C@@H](Cc1ccccc1)C(=O)N[C@@H](Cc1ccccc1)C(=O)OCc1ccccc1`, for which the IC50 in assay [1] came to 0.0116 µM; in the assay on MCF7, 6.25 µM; with MDA-MB-231, 5.21 µM; in the assay with RPMI-8226 it was 1.18 µM.
Regarding `CC[C@H](C)[C@@H]1C(=O)O[C@H]1C(=O)N[C@@H](CC(C)C)C(=O)N[C@H](C(=O)OCc1ccccc1)C(C)C`, the IC50 in assay [1] came out at 0.005 µM; with MCF7, 2.46 µM; in the assay with MDA-MB-231 it was 1.45 µM; with RPMI-8226 it was 2.24 µM. Moreover, in assay [2], the inhibition entry was “Active”.
Turning to `CC(C)C[C@H](NC(=O)[C@H](CCc1ccccc1)NC(=O)CN1CCOCC1)C(=O)N[C@@H](Cc1ccccc1)C(=O)N[C@@H](CC(C)C)C(=O)[C@@]1(C)CO1` [CARFILZOMIB], the IC50 in assay [3] is over 1 µM; in assay [4], over 1 µM; with MCF7, 0.0041 µM; in the assay with MDA-MB-231, 0.0044 µM; with RPMI-8226, 0.0067 µM.
Consider `CC[C@H](C)[C@@H]1C(=O)O[C@H]1C(=O)N[C@H](C(=O)N[C@H](C(=O)OCc1ccccc1)C(C)(C)C)C(C)(C)C`, for which the IC50 in assay [1] came to 0.0359 µM; in the assay with MCF7, 1.91 µM; in the assay on MDA-MB-231, 0.673 µM; in the assay on RPMI-8226, 1.22 µM.
Turning to `CC[C@H](C)[C@@H]1C(=O)O[C@H]1C(=O)N[C@H](C(=O)N[C@H](C(=O)OCc1ccc(Cl)cc1)C(C)C)C(C)C`, the 50% inhibitory concentration (IC50) in assay [1] turned out to be 0.0082 µM; with MCF7 it was 0.918 µM; with MDA-MB-231, 0.312 µM; in the assay on RPMI-8226, 0.085 µM.
In the case of `CC[C@H](C)[C@@H]1C(=O)O[C@H]1C(=O)N[C@H](C(=O)N[C@H](C(=O)OCc1ccc(OC)cc1)C(C)C)C(C)C`, the IC50 in assay [1] stood at 0.0102 µM; in the assay on MCF7 it was 0.854 µM; in the assay with MDA-MB-231, 0.28 µM; in the assay with RPMI-8226 it was 0.114 µM.
As for `CC[C@H](C)[C@@H]1C(=O)O[C@H]1C(=O)N[C@H](C(=O)N[C@H](C(=O)OCc1ccccc1)C(C)C)C(C)(C)C`, the IC50 is 0.0228 µM in assay [1], 2.29 µM with MCF7, 0.699 µM with MDA-MB-231 and 0.748 µM in the assay with RPMI-8226. In addition, the inhibition entry in assay [2] is “Active”.
Regarding `CC(C)[C@H](NC(=O)[C@@H]1OC(=O)[C@H]1C1CCCC1)C(=O)N[C@H](C(=O)OCc1ccccc1)C(C)C`, the half-maximal inhibitory concentration (IC50) stood at 0.0129 µM in assay [1], 50.6 µM in the assay on MCF7, 28.2 µM in the assay with MDA-MB-231 and 2.35 µM with RPMI-8226. Moreover, the inhibition result in assay [2] is “inactive”.

(Values after ChEMBL document CHEMBL4270628, “Design, synthesis, and evaluation of cystargolide-based β-lactones as potent proteasome inhibitors” (Eur J Med Chem, 2018).)
